In ChEMBL document CHEMBL4406852, “Combating fluconazole-resistant fungi with novel β-azole-phenylacetone derivatives” (Eur J Med Chem, 2019):
≈ marks a conversion by molar mass, not a printed value.

Tests used:
Type in all cases: functional
Candida albicans [1] = assay: Antifungal activity against fluconazole-resistant Candida albicans 17 assessed as reduction in fungal growth incubated for 24 hrs by serial dilution method; conditions: Candida albicans, 17, 24 h
Outline: (§1)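 Fluconazole-resistant C. albicans clinical isolates (17# and CaR from AIDS patients; 632, 901, 904 from clinic) tested by CLSI broth dilution MIC in RPMI 1640 buffered to pH 7.0 with MOPS. Compounds dissolved in DMSO, serially diluted to final 0.03–16 or 0.125–64 μg/mL; inoculum 1–5 × 10^3 CFU/mL; 35 °C, 24 h. MIC = lowest concentration inhibiting visible growth; fluconazole and itraconazole as controls.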

Candida albicans [2] = assay: Antifungal activity against Candida albicans SC5314 assessed as reduction in fungal growth incubated for 24 hrs by serial dilution method; conditions: SC5314, 24 h
Outline: (§2)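 MIC by CLSI broth microdilution in RPMI 1640 buffered to pH 7.0 with MOPS. Compounds dissolved in DMSO and serially diluted to final 0.03–16 or 0.125–64 µg/mL. Inoculum 1–5 × 10^3 CFU/mL. Incubation 35 °C, 24 h. Drug-free growth and fungus-free blank controls. MIC is the lowest concentration preventing visible growth.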

Candida albicans [3] = assay: Antifungal activity against fluconazole-resistant Candida albicans 901 assessed as reduction in fungal growth incubated for 24 hrs by serial dilution method; conditions: Candida albicans, 901, 24 h; outline: as §1
Candida albicans [4] = assay: Antifungal activity against fluconazole-resistant Candida albicans 904 assessed as reduction in fungal growth incubated for 24 hrs by serial dilution method; conditions: Candida albicans, 904, 24 h; outline: as §1
Candida albicans [5] = assay: Antifungal activity against fluconazole-resistant Candida albicans CaR assessed as reduction in fungal growth incubated for 24 hrs by serial dilution method; outline: as §1
Candida albicans [6] = assay: Antifungal activity against Candida albicans GIM 2.194 assessed as reduction in fungal growth incubated for 24 hrs by serial dilution method; conditions: GIM 2.194, 24 h; outline: as §2
Candida tropicalis = assay: Antifungal activity against Candida tropicalis GIM 2.183 assessed as reduction in fungal growth incubated for 24 hrs by serial dilution method; conditions: GIM 2.183, 24 h; outline: as §2
Candida parapsilosis = assay: Antifungal activity against Candida parapsilosis GIM 2.190 assessed as reduction in fungal growth incubated for 24 hrs by serial dilution method; conditions: Lodderomyces parapsilosis, GIM 2.190, 24 h; outline: as §2
Candida albicans [7] = assay: Antifungal activity against fluconazole-resistant Candida albicans 632 assessed as reduction in fungal growth incubated for 24 hrs by serial dilution method; conditions: Candida albicans, 632, 24 h; outline: as §1
Nakaseomyces glabratus = assay: Antifungal activity against Candida glabrata assessed as reduction in fungal growth incubated for 24 hrs by serial dilution method; outline: as §2

SMILES	MIC (Candida albicans [1]) [µg/mL]	MIC (Candida albicans [2]) [µg/mL]	MIC (Candida albicans [3]) [µg/mL]	MIC (Candida albicans [4]) [µg/mL]	MIC (Candida albicans [5]) [µg/mL]	MIC (Candida albicans [6]) [µg/mL]	MIC (Candida tropicalis) [µg/mL]	MIC (Candida parapsilosis) [µg/mL]	MIC (Candida albicans [7]) [µg/mL]	MIC (Nakaseomyces glabratus) [µg/mL]
O=C(NC(Cn1ccnc1)C(=O)c1ccc(F)cc1)c1ccc(-c2ccccc2)c(F)c1 (stereo not drawn)	> 64	0.06 (≈ 0.139 µM)	> 64	4 (≈ 9.27 µM)	> 64	0.25 (≈ 0.579 µM)	0.25 (≈ 0.579 µM)	0.25 (≈ 0.579 µM)	4 (≈ 9.27 µM)	0.5 (≈ 1.16 µM)
O=C(NC(Cn1ccnc1)C(=O)c1ccc(Cl)cc1)c1ccc(-c2ccccc2)cc1 (stereo not drawn)	> 64	0.06 (≈ 0.14 µM)	2 (≈ 4.65 µM)	2 (≈ 4.65 µM)	> 64	0.125 (≈ 0.291 µM)	0.06 (≈ 0.14 µM)	0.25 (≈ 0.582 µM)	4 (≈ 9.3 µM)	0.5 (≈ 1.16 µM)
Cc1ccc(C(=O)C(Cn2ccnc2)NC(=O)c2ccc(-c3ccccc3)cc2)cc1 (stereo not drawn)	> 64	0.06 (≈ 0.147 µM)	16 (≈ 39.1 µM)	32 (≈ 78.1 µM)	> 64	0.125 (≈ 0.305 µM)	0.03 (≈ 0.0733 µM)	0.5 (≈ 1.22 µM)	> 64	0.25 (≈ 0.611 µM)
Cc1ccccc1-c1ccc(C(=O)NC(Cn2ccnc2)C(=O)c2ccccc2)cc1 (stereo not drawn)	–	> 16	–	–	–	> 16	> 16	> 64	–	> 64
O=C(NC(Cn1ccnc1)C(=O)c1ccccc1)c1ccc(-c2ccccc2)cc1Cl (stereo not drawn)	–	8 (≈ 18.6 µM)	–	–	–	> 16	> 16	> 64	–	> 64
O=C(NC(Cn1ccnc1)C(=O)c1ccc(Cl)cc1)c1ccc(-c2ccccc2)cc1F (stereo not drawn)	> 64	0.06 (≈ 0.134 µM)	> 64	32 (≈ 71.4 µM)	> 64	0.5 (≈ 1.12 µM)	0.06 (≈ 0.134 µM)	0.125 (≈ 0.279 µM)	> 64	0.25 (≈ 0.558 µM)
O=C(NC(Cn1ccnc1)C(=O)c1ccc(Cl)cc1)c1ccc(-c2ccccc2)c(F)c1 (stereo not drawn)	> 64	0.06 (≈ 0.134 µM)	> 64	> 64	> 64	0.5 (≈ 1.12 µM)	0.06 (≈ 0.134 µM)	1 (≈ 2.23 µM)	> 64	0.5 (≈ 1.12 µM)
Cc1cc(C(=O)NC(Cn2ccnc2)C(=O)c2ccccc2)ccc1-c1ccccc1 (stereo not drawn)	–	> 16	–	–	–	> 16	> 16	> 64	–	> 64
O=C(NC(Cn1ccnc1)C(=O)c1ccccc1)c1ccc(-c2ccccc2)cc1 (stereo not drawn)	> 64	0.06 (≈ 0.152 µM)	0.5 (≈ 1.26 µM)	1 (≈ 2.53 µM)	> 64	0.125 (≈ 0.316 µM)	0.06 (≈ 0.152 µM)	0.125 (≈ 0.316 µM)	2 (≈ 5.06 µM)	0.25 (≈ 0.632 µM)
Cc1ccc(-c2ccc(C(=O)NC(Cn3ccnc3)C(=O)c3ccccc3)cc2)cc1 (stereo not drawn)	–	2 (≈ 4.88 µM)	–	–	–	> 16	> 16	> 64	–	> 64
O=C(NC(Cn1ccnc1)C(=O)c1ccccc1)c1ccc(-c2ccc(F)cc2)cc1 (stereo not drawn)	–	4 (≈ 9.67 µM)	–	–	–	> 16	8 (≈ 19.3 µM)	> 64	–	> 64
O=C(NC(Cn1ccnc1)C(=O)c1ccccc1)c1ccc(-c2ccc(Cl)cc2)cc1 (stereo not drawn)	–	0.5 (≈ 1.16 µM)	–	–	–	> 16	> 16	> 64	–	> 64
O=C(NC(Cn1ccnc1)C(=O)c1cccc(Cl)c1)c1ccc(-c2ccccc2)c(F)c1 (stereo not drawn)	> 64	0.06 (≈ 0.134 µM)	4 (≈ 8.93 µM)	4 (≈ 8.93 µM)	> 64	0.125 (≈ 0.279 µM)	0.125 (≈ 0.279 µM)	0.5 (≈ 1.12 µM)	4 (≈ 8.93 µM)	0.25 (≈ 0.558 µM)
O=C(NC(Cn1ccnc1)C(=O)c1cccc(F)c1)c1ccc(-c2ccccc2)c(F)c1 (stereo not drawn)	> 64	0.125 (≈ 0.29 µM)	0.25 (≈ 0.579 µM)	0.5 (≈ 1.16 µM)	> 64	0.25 (≈ 0.579 µM)	1 (≈ 2.32 µM)	1 (≈ 2.32 µM)	1 (≈ 2.32 µM)	2 (≈ 4.64 µM)
O=C(NC(Cn1cncn1)C(=O)c1ccccc1)c1ccc(-c2ccccc2)cc1 (stereo not drawn)	–	0.25 (≈ 0.631 µM)	–	–	–	2 (≈ 5.04 µM)	1 (≈ 2.52 µM)	–	–	–
